High-throughput results from PubChem.
CAL PDZ FP-1: untagged CAL PDZ binding inhibitors, primary screen, biochemical, fluorescence polarization, HTS; inhibition, % at 24.9 µM; 0.92% of 300,000 active; Golgi-associated PDZ and coiled-coil motif-containing protein (Homo sapiens), Q9HD26; purified CAL PDZ, TMR-peptide fluorescence polarization, 1 h;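 active means mean inhibition of at least 30% with at least half of replicates also reaching 30%; inconclusive means no clear call, values can overlap the other calls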
dFosB activator: activators of delta FosB homodimer, primary screen, biochemical, fluorescence polarization, TAMRA-CDK5 oligo, single point | Protein FosB (Mus musculus), P13346 | purified delta FosB; percent of positive-control signal above neutral wells | activation, % at 25 µM | 0.99% of 340,000 active;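 active means mean activation above about 17%, with every replicate also reaching it, limit read from the data, passing the limit was not always enough; inconclusive means only one of the two conditions met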
Target sequence (P13346 whole entry, looked up): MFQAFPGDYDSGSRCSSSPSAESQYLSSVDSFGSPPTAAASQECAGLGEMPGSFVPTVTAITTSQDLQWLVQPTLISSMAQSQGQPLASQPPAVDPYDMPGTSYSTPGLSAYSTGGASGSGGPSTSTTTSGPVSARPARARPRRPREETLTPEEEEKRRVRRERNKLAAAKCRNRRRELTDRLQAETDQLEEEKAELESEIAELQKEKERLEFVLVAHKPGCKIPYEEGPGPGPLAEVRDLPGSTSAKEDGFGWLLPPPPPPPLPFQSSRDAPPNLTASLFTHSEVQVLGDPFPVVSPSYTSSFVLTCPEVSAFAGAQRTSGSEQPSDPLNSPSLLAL
SR-BI DiI-HDL act: activators of SR-BI mediated DiI-HDL uptake, primary screen, ldlA[mSR-BI] CHO cells, DiI fluorescence | 3 h; 100 = double the neutral-control signal | activation, % at 12.5 µM | 0.096% of 320,000 active | AID 504775, 2011;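 active means mean replicate activation of at least 60% and every replicate at or above 60%; inconclusive means mean or all-replicate condition met, but not both; inactive means mean below 60% and not all replicates reaching 60%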
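material = CHO ldlA[mSR-BI] cells | medium = Ham's F12 with 0.5% BSA, HEPES 25 mM, pH 7.4 | reagent = fluorescent DiI-HDL, 10 µg/mL final | compound dosing = single-point compound dose | incubation = 3 h, 37 °C | measured by = bottom-read fluorescence, 550/595 nm | measure = HDL uptake via cellular fluorescence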
CAL PDZ FP-2: CAL PDZ peptide-binding inhibitors, primary screen, biochemical, fluorescence polarization, Cer-tagged CAL PDZ, HTS; inhibition, % at 20 µM; purified CAL PDZ, TMR-peptide fluorescence polarization, 1 h; AID 504414, 2011; Golgi-associated PDZ and coiled-coil motif-containing protein (Homo sapiens), Q9HD26; 0.02% of 330,000 active;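 active means highest replicate inhibition of at least 40%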
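material = purified tagged CAL PDZ domain construct (CerCALP) | buffer or medium = sodium phosphate/NaCl buffer pH 7.4 with TCEP, IgG, Thesit | reagent = TMR-labelled reporter peptide T*-PRC34 bound in PDZ groove | incubation = 1 h room-temperature incubation prior to read | measured by = fluorescence polarization (mP) | evaluation = percent inhibition from loss of millipolarization | control set = unlabelled peptide and DMSO controls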
SR-BI DiI inh: inhibitors of SR-BI mediated HDL lipid uptake, primary screen, ldlA[mSR-BI] cells, fluorescence, single point; ldlA[mSR-BI] CHO cells, DiI-HDL uptake fluorescence, 3 h; inhibition, % at 12.5 µM; 0.96% of 320,000 active; Scavenger receptor class B member 1 (Mus musculus), Q61009;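 active means mean replicate inhibition of at least 70% and a set share of replicates each scoring 70 or more; inconclusive means meets just one of the two criteria; inactive means fails both criteria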
Each line names hits and unclear results; the compound was inactive in the other large screens; ! = not active in a repeat. Only some compounds are listed: those with a hit (about 2.8% of all), similar ones and a draw of the others.

N#Cc1ccc(-c2ccc(OCC(O)CN3CCCCC3)cc2)cc1 (centres undefined)	none
COc1ccc(CNC(=O)COC(=O)c2ccc3ncsc3c2)cc1OC	none
CCCc1cc(=O)oc2cc(C)cc(OCC(=O)NCc3cccnc3)c12	CAL PDZ FP-1 40.9
Cc1ccc(OCCOC(=O)CN2C(=O)NC3(CCCC3)C2=O)cc1	none
CC(=O)Nc1ccc(NC(=O)CSc2nnnn2-c2ccc3c(c2)OCCO3)cc1	dFosB activator 87
O=C1NC[C@H](Cc2ccccc2)N(C[C@H]2CCCN2C[C@H](Cc2ccccc2)N2C[C@H](Cc3ccccc3)N(CC3CCCCCC3)C(=O)C2=O)C1=O	none
Cc1cccc(C(=O)NNC(=O)C23CC4CC(CC(C4)C2)C3)c1O	SR-BI DiI inh 100.5
Cc1cccc(NC(=O)Cn2cc(C=O)c3ccccc32)c1	none
O=C(Cn1nc(Cc2cccnc2)c2ccccc2c1=O)Nc1ccccc1F	none
CN(C)CCCN(C(=O)c1ccc(S(=O)(=O)N(C)Cc2ccccc2)cc1)c1nc2cc3c(cc2s1)OCO3	CAL PDZ FP-1 42, dFosB activator inconclusive
Nc1ccc(N(c2ccccc2)c2ccc(N)cc2)cc1	dFosB activator 23.3
COc1cc2c(C(=O)N3CCOCC3)c(CSc3ccccc3)n(C)c2cc1Br	none
O=C(CN1C(=O)NC2NC(=O)NC21)NC1CCCCC1 (centres undefined)	CAL PDZ FP-1 38.9
COc1ccccc1CN1CCNC(=O)C1CC(=O)NCc1c(C)n[nH]c1C (centres undefined)	CAL PDZ FP-1 51 (no result: CAL PDZ FP-2)
Cc1ccc(-c2nnc(CCC(=O)NCc3csc(C)n3)o2)s1	none (no result: SR-BI DiI-HDL act, SR-BI DiI inh)
O=C(c1ccco1)N1CCN(Cc2cn[nH]c2-c2cccc3ccccc23)CC1	none (no result: SR-BI DiI-HDL act, SR-BI DiI inh)
CCN(CC)c1ccc2c(-c3ccc(S(=O)(=O)O)cc3S(=O)(=O)[O-])c3ccc(=[N+](CC)CC)cc-3oc2c1	CAL PDZ FP-1 active, dFosB activator 62.9, CAL PDZ FP-2 170.9
CN(Cc1ccco1)S(=O)(=O)c1ccc(CN2C(=O)c3cccnc3C2=O)s1	none
CN(C(=O)c1ccccc1)C1(C)CCS(=O)(=O)C1 (centres undefined)	none
COc1cc(OC)cc(C(=O)NCc2ccc3c(c2)OCO3)c1	none
CN(CC(=O)Nc1ccccc1F)CC(=O)Nc1ccc(F)c(F)c1F	none
Cc1ccc(S(=O)(=O)NC2=C(N3CCN(c4ccccc4F)CC3)C(=O)c3ccccc3C2=O)cc1	SR-BI DiI inh 96.6!
CCn1cc(CN2CCC(n3nccc3NC(=O)c3ccc4c(c3)OCO4)CC2)c(C)n1	none
Cc1nc2ccsc2c(=O)n1-c1cccc(Cl)c1	none
COc1cc(NC(=O)c2cc3c(C)nc4ccccc4c3o2)cc(OC)c1OC	SR-BI DiI inh 73
O=C(COC(=O)/C=C/c1ccc(Cl)c(Cl)c1)NC1CCS(=O)(=O)C1 (centres undefined)	CAL PDZ FP-1 64.1
COc1cc(C(=O)Nc2cc(OC)c(OC)c(OC)c2)ccc1OCc1c(C)noc1C	SR-BI DiI inh 87
COc1ccc(NC(=O)Nc2sc(=S)n(C)c2C)cc1	none
COc1ccc(N=c2cc(-c3ccc(O)cc3)oc3ccccc23)cc1	dFosB activator 42.0
CCOC(=O)/C=C/c1ccc2c(c1)S(=O)(=O)N(c1cccc(OC)c1)[C@H]2CC(=O)OCC	SR-BI DiI inh 83
O=[N+]([O-])c1ccc(N=Nc2ccc(O)c3ccccc23)cc1	none
O=C(CCn1c(=O)c2cccn2c2ccccc21)Nc1ccc(F)cc1	SR-BI DiI inh 74.9
Cc1cc(C)cc(Oc2ccc(NC(=O)C3CC=CCC3C(=O)O)cc2)c1 (centres undefined)	none
C/C(=N\OC(=O)c1cccc(C(F)(F)F)c1)c1sc(-c2ccccc2)nc1C	CAL PDZ FP-1 51.5
COC(=O)C(=Cc1ccc(-c2ccsc2C(=O)OC)o1)C(=O)OC	none
Nc1nc(Nc2ccc(Cl)cc2)nc(NCc2ccco2)c1[N+](=O)[O-]	dFosB activator 57.2
O=C(NCCCc1ccncc1)C1CCC(=O)N(Cc2ccc(Cl)cc2)C1 (centres undefined)	CAL PDZ FP-1 71.9
Nc1nonc1-n1nnc(C(=O)N/N=C/c2ccccc2)c1CSc1ccc(Cl)cc1	none
O=C(/C=C/NNC(=O)c1ccc(Br)cc1)c1ccccc1	none (no result: SR-BI DiI-HDL act, SR-BI DiI inh)
Cc1cccc(Nc2nc(NCc3ccco3)nc(N)c2[N+](=O)[O-])c1	none
CNc1sc(C(=O)c2cccs2)c(N)c1-c1nc2ccccc2s1	SR-BI DiI inh 95
COc1ccc([C@H]2CC(=O)C=C(c3ccnc4ccc(Cl)cc34)C2)cc1	none
CCOC(=O)c1c(N)c(C#N)c2n1CCCC2	none
COc1ccc(OC)c(Nc2nc(-c3cccs3)cs2)c1	SR-BI DiI inh 92
Cc1cc(NS(=O)(=O)c2ccc(NC(=O)Cc3ccc([N+](=O)[O-])cc3)cc2)nc(C)n1	none (no result: CAL PDZ FP-1)
Cc1ccc(O)c(NC(=S)NC(=O)C(C)C)c1	CAL PDZ FP-1 33.8
CC1CCN(C(=O)Cn2nnc(-c3cccs3)n2)CC1	none
CC(=O)c1ccc(OCC(O)CNCc2ccc3c(c2)OCO3)cc1 (centres undefined)	CAL PDZ FP-1 42
Fc1ccccc1-c1ccc(/C=N/Nc2nc3ccccc3[nH]2)o1	dFosB activator 22
COc1cccc(Cn2nnc(C(=O)Nc3cc(C)ccc3OC)c2N)c1	none
O=[N+]([O-])c1cccc(-c2cc(-c3cc(Br)ccc3O)[nH]n2)c1	SR-BI DiI inh 86.1
Cc1cccc(C)c1NC(=O)Cn1c(=O)n(CCC(=O)NCc2ccco2)c(=O)c2sccc21	none
COc1ccc(Nc2cc(Cl)nc(N)n2)cc1	SR-BI DiI-HDL act 67
CC(C)CN1C(=O)c2ccc(NC(=O)c3cccs3)cc2C1=O	none (no result: CAL PDZ FP-1)
CC(=O)N1CCC2(CC1)C/C(=N\NC(=S)Nc1ccc(C)cc1)c1cc(O)ccc1O2	none (no result: CAL PDZ FP-1)
O=C(O)C1C2CCC(C2)C1C(=O)NCCc1cccc(Cl)c1 (centres undefined)	none (no result: CAL PDZ FP-1, CAL PDZ FP-2)
O=C(Nc1ccccc1)OC1CCC2CC1CCC2OC(=O)Nc1ccccc1 (centres undefined)	CAL PDZ FP-1 31.6
CCOCCCN(C(=O)Cn1nnc(-c2ccc(C)o2)n1)C(C(=O)NC1CCCC1)c1ccc(C)o1 (centres undefined)	none
CC(=O)Nc1ccc(S(=O)(=O)NCCc2c[nH]c3ccc(C)cc23)cc1	CAL PDZ FP-1 31
O=C(CSc1ncn[nH]1)NNC(=O)c1ccccc1	none
Cc1ccc(-c2nc(C)sc2CC(=O)OCC(=O)Nc2ccc(F)c(Cl)c2)cc1	CAL PDZ FP-1 54
